Reference: ChEMBL document CHEMBL4813946, “Discovery of novel 4-azaaryl-N-phenylpyrimidin-2-amine derivatives as potent and selective FLT3 inhibitors for acute myeloid leukaemia with FLT3 mutations” (Eur J Med Chem, 2021)

Assays:
[1] = Inhibition of FLT3 Y591-V592insVDFREYEYD mutant (unknown origin) incubated for 120 mins by ADP-glo based luminescence assay; set-up: species or system Homo sapiens
[2] = test system: MV4-11; test: Induction of apoptosis in human MV4-11 cells assessed as necrotic cells at 5 x GI50 concentration incubated for 24 hrs by annexin V-FITC and propidium iodide staining based flow cytometry (reference value: 0.75 %); assay type: functional
[3] = test system: MV4-11; test: Induction of apoptosis in human MV4-11 cells assessed as necrotic cells at 5 x GI50 concentration incubated for 48 hrs by annexin V-FITC and propidium iodide staining based flow cytometry (reference value: 0.45 %); assay type: functional
[4] = biological target: Cyclin-dependent kinase 2/cyclin E1 (Homo sapiens, UniProt P24941); test: Inhibition of CDK2/cyclin E (unknown origin) using histone 1 protein substrate incubated for 120 mins measured after 40 mins incubation under dark by ADP-glo based luminescence assay; assay type: protein-complex assay
Summary of the method: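 In-house ADP-Glo assay with 2 mM DMSO stocks. Kinases were CDK1/cyclin B at 1 nM, CDK2/cyclin E1 at 10 nM and CDK7/cyclin H/MAT1 at 40 nM. Substrate was histone 1 for CDK1 and CDK2, and a RNA pol II CTD peptide for CDK7. Compound at 8–10 concentrations, 1:3 serial, final DMSO 0.5%. Reactions ran 60–120 min at room temperature, then ADP-Glo reagent 40 min in the dark, then detection reagent 40 min, read by luminescence. Ki was derived from IC50 by Cheng-Prusoff.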

[5] = test system: MV4-11; test: Antiproliferative activity against human MV4-11 cells incubated for 72 hrs by resazurin assay; assay type: functional
Summary of the method: (§1)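 Cells seeded and pre-incubated 24 h at 37 °C, 5% CO2, then given a five-fold dilution series of compound (from 10 mM DMSO stock) in medium, in triplicate. Resazurin added after 72 h exposure, 4 h in dark at 37 °C. Fluorescence read at 570/585 nm, normalised to DMSO vehicle. GI50 by non-linear regression; mean ± SD of at least two replicates.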

[6] = test system: U-937; test: Induction of apoptosis in human U937 cells assessed as late apoptotic cells at 10 x GI50 concentration incubated for 48 hrs by annexin V-FITC staining based flow cytometry (reference value: 9.82 %); assay type: functional
[7] = test system: U-937; test: Induction of apoptosis in human U937 cells assessed as late apoptotic cells at 10 x GI50 concentration incubated for 24 hrs by annexin V-FITC and propidium iodide staining based flow cytometry (reference value: 10.30 %); assay type: functional
[8] = test system: MV4-11; test: Induction of apoptosis in human MV4-11 cells assessed as necrotic cells at 10 x GI50 concentration incubated for 24 hrs by annexin V-FITC and propidium iodide staining based flow cytometry (reference value: 0.75 %); assay type: functional
[9] = test system: U-937; test: Induction of apoptosis in human U937 cells assessed as early apoptotic cells at 20 x GI50 concentration incubated for 24 hrs by annexin V-FITC and propidium iodide staining based flow cytometry (reference value: 1.81 %); assay type: functional
[10] = Antiproliferative activity against human MOLM-13 cells harboring FLT3-ITD mutant assessed as reduction in cell viability after 72 hrs by resazurin assay; assay type: functional; settings: MOLM-13, 72 h; summary of the method: as §1
[11] = biological target: Receptor-type tyrosine-protein kinase FLT3 (Homo sapiens, UniProt P36888, D835Y); test: Inhibition of FLT3 D835Y mutant (unknown origin) incubated for 120 mins by ADP-glo based luminescence assay
[12] = biological target: T1, Receptor-type tyrosine-protein kinase FLT3 (Homo sapiens, UniProt P36888); test: Inhibition of wild type FLT3 (unknown origin) using Glu/Tyr peptide substrate incubated for 120 mins measured after 40 mins incubation under dark by ADP-glo based luminescence assay
T1 sequence (P36888 whole entry): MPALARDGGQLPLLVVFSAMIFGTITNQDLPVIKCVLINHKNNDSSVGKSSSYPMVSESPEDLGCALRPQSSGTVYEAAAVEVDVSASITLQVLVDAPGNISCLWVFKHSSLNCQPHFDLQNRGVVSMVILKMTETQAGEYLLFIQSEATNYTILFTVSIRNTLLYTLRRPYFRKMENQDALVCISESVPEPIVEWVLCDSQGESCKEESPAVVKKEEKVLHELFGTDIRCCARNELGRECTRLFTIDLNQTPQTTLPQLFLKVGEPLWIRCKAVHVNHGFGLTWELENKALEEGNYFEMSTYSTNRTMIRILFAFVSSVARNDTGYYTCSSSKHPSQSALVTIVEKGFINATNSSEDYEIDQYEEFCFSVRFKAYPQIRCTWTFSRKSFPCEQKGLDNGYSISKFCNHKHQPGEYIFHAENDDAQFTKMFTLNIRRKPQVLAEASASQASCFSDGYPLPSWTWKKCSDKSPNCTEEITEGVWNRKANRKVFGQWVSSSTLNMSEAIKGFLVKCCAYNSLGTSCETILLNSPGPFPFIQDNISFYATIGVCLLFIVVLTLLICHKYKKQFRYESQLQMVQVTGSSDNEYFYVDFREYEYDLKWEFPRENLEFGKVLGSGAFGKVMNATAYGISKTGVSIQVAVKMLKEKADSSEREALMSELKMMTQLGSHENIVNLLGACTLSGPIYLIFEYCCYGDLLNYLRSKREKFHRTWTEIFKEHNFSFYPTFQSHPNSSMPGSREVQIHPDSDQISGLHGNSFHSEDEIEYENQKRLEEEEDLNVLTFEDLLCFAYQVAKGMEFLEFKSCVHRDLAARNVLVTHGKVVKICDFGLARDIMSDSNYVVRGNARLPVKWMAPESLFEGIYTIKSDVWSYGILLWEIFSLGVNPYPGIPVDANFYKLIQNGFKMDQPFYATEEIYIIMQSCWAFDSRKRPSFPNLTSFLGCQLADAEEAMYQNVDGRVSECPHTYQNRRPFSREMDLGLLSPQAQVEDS
Summary of the method: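 In-house ADP-Glo assay with poly(Glu,Tyr) 4:1 substrate in 40 mM Tris pH 7.5, 20 mM MgCl2, 50 µM DTT, 0.1 mg/mL BSA. Kinase at 20 nM. ADP-Glo reagent 40 min in the dark, detection reagent 30–40 min, then luminescence. Ki was derived from IC50 by Cheng-Prusoff.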

[13] = test system: MV4-11; test: Antiproliferative activity against human MV4-11 cells harboring FLT3-ITD mutant assessed as reduction in cell viability after 72 hrs by resazurin assay; assay type: functional; summary of the method: as §1
[14] = test system: U-937; test: Induction of apoptosis in human U937 cells assessed as viable cells at 1 x GI50 concentration incubated for 24 hrs by annexin V-FITC and propidium iodide staining based flow cytometry (reference value: 86.80 %); assay type: functional
[15] = test system: U-937; test: Induction of apoptosis in human U937 cells assessed as viable cells at 5 x GI50 concentration incubated for 24 hrs by annexin V-FITC and propidium iodide staining based flow cytometry (reference value: 86.80 %); assay type: functional
[16] = test system: U-937; test: Induction of apoptosis in human U937 cells assessed as early apoptotic cells at 10 x GI50 concentration incubated for 24 hrs by annexin V-FITC and propidium iodide staining based flow cytometry (reference value: 1.81 %); assay type: functional
[17] = test system: U-937; test: Induction of apoptosis in human U937 cells assessed as late apoptotic cells at 1 x GI50 concentration incubated for 48 hrs by annexin V-FITC staining based flow cytometry (reference value: 9.82 %); assay type: functional

Ki [1]: 185 nM
Ki [4]: > 5000 nM
GI50 [5]: 74 nM
Ki [11]: 47 nM
Ki [12]: 9 nM
GI50 [13]: 74 nM
SMILES: CC(=O)N1CCN(c2ccc(Nc3nccc(-c4cn(C)c5ncccc45)n3)cc2)CC1
Activity [2]: 1.86%
Activity [3]: 0.86%
Activity [6]: 12.02%
Activity [7]: 10.31%
Activity [8]: 2.13%
Activity [9]: 2.63%
GI50 [10]: 23 nM
Activity [14]: 88.19%
Activity [15]: 86.36%
Activity [16]: 2.48%
Activity [17]: 9.22%
